Five compounds from paper PMC4804196 (Journal of biomolecular screening, 2012) can be followed below.

pEC50: −log10 of the molar value. Bounds are passed on as bounds.

Experiment [1] addresses T1, human RXFP1 (Homo sapiens, UniProt Q9HBX9).
T1 sequence (Q9HBX9 1-757): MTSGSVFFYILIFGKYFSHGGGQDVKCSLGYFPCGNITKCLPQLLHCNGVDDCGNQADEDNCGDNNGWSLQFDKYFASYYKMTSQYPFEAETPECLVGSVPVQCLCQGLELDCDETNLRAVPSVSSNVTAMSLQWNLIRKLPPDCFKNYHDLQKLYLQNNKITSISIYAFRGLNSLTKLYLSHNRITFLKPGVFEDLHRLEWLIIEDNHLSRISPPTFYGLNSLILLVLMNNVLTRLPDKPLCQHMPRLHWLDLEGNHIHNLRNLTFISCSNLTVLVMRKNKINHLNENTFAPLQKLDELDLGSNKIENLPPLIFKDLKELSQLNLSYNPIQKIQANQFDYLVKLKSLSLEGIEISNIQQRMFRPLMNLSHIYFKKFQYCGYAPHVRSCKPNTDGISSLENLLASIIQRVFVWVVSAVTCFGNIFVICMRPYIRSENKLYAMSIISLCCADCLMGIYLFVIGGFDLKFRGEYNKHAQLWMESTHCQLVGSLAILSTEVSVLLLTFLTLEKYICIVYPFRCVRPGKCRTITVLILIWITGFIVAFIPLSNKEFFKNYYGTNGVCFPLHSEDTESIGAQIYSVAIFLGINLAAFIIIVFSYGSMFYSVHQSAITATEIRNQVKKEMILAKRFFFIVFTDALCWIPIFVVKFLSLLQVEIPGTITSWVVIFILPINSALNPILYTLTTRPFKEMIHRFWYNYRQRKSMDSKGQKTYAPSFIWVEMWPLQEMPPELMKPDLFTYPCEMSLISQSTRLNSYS
Nature of the experiment: ELISA cAMP assay. The settings on record: 96-well; for efficacy: normalized to 57.5 μM forskolin as 100%. The format is cell-based. An outline of the steps: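 HEK293T cells stably expressing human RXFP1 were grown in DMEM with 10% FBS, penicillin/streptomycin and 500 μg/mL geneticin. They were seeded at 16,000 cells/well and left overnight at 37 °C, 5% CO₂. PDE inhibitor Ro 20-1724 (417 μM addition solution in PBS+) was added, then test compound in DMSO, for 30 min at 37 °C. Cells were lysed and cAMP was quantified by ELISA. EC50 came from nonlinear regression of dose-response curves.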
On the technique in general: An ELISA detects its analyte on a solid surface through an enzyme-linked reagent.

In experiment [2] the target is human relaxin family receptor 1 (RXFP1) (human) (UniProt Q9HBX9).
For experiment [3], the target named is T1, human RXFP1. Nature of the experiment: HTRF cAMP assay in HEK293-RXFP1 cells. Format: cell-based.
Experiment [4] addresses T2, vasopressin 1b receptor (V1b) (Homo sapiens, UniProt P47901).
T2 sequence (P47901 1-424): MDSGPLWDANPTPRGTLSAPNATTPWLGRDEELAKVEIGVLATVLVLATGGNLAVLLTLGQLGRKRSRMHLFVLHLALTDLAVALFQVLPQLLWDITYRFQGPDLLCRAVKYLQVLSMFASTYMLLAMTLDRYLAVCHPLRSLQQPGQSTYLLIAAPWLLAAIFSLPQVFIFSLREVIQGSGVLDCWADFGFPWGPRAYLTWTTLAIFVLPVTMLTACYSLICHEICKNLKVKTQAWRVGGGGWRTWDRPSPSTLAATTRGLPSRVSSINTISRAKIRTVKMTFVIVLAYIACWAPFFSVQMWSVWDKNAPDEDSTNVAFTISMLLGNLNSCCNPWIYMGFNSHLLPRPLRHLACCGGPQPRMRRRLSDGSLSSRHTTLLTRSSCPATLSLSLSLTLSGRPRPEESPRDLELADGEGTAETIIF
Nature of the experiment: HTRF cAMP counter screen in HEK293-V1b cells. The format is cell-based. (TR-FRET usually uses a lanthanide donor and a delayed reading to cut background.)

The target in experiment [5] is human relaxin family receptor 2 (RXFP2) (Homo sapiens, UniProt Q8WXD0). The experiment in a line: HTRF cAMP selectivity assay in HEK293-RXFP2 cells. The settings on record: HEK293-RXFP1 vs HEK293-RXFP2. Format: cell-based.
human relaxin family receptor 2 (RXFP2), sequence (Q8WXD0 whole entry): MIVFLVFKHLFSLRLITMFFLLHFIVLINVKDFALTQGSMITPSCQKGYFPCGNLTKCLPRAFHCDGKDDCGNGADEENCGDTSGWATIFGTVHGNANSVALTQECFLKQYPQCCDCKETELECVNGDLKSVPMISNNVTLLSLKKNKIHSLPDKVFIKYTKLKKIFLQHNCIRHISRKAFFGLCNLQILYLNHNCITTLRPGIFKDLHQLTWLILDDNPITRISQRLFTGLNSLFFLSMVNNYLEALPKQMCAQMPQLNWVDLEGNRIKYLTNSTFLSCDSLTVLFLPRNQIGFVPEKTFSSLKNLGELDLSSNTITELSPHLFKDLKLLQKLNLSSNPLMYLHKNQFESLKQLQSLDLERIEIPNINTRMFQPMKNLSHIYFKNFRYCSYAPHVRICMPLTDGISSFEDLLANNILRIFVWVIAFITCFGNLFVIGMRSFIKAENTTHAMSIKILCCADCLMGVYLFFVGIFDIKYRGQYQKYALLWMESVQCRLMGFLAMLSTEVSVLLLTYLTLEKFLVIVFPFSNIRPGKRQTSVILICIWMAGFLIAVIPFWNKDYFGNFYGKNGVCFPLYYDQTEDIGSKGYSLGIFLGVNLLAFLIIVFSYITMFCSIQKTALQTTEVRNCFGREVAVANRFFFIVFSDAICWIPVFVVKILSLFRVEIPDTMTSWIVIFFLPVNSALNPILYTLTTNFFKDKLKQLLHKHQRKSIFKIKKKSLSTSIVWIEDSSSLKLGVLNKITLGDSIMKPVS

Porcine relaxin (ligand), sequence (P01348 25-182): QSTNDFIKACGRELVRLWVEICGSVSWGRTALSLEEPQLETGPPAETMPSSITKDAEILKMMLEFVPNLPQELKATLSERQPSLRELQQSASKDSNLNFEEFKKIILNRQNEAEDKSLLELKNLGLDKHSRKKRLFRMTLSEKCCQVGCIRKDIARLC

What is called pEC50 is the negative decadic logarithm of the EC50, by convention in mol/L. In the case of `O=C(Nc1ccccc1C(=O)Nc1ccccc1C(=O)NCc1ccco1)c1ccco1` [MLS000088899], in experiment [1], the pEC50 is 5.54 and the efficacy was found to be 80%.

For the compound `O=C(Nc1cccc(C(F)(F)F)c1)c1ccccc1NC(=O)C1CCCCC1` [MLS000579461], in experiment [1], the negative-log EC50 (pEC50) was 5.21 and the efficacy was determined as 60%.

Porcine relaxin (ligand) came in with an EC50 of cAMP production (HTRF cAMP assay) in HEK293-RXFP1 cells, 384-well format in experiment [2] of 0.203 nM.

For the compound `C=C[C@@]1(C)CC(=O)[C@]2(O)[C@@]3(C)[C@@H](O)CCC(C)(C)[C@@H]3[C@H](O)[C@H](OC(C)=O)[C@@]2(C)O1` [forskolin, reference compound], the pEC50 in experiment [3] (EC50 (cAMP response), HEK293-RXFP1 cells, 384-well format) was 6.79; in experiment [3] (EC50 (cAMP response), HEK293-RXFP1 cells, 1,536-well format), 6.71.

Turning to relaxin, the pEC50 in experiment [3] (read-out: EC50 (cAMP response), HEK293-RXFP1 cells, 384-well format) is 9.69; in experiment [3] (read-out: EC50 (cAMP response), HEK293-RXFP1 cells, 1,536-well format), 9.31. Besides, the “activity in HEK293-V1b counter screen” value in experiment [4] is “no activity”. Also, the “selectivity towards RXFP1 over RXFP2” value in experiment [5] was greater than 30 fold.
